Assay results published in ChEMBL document CHEMBL4229460, “Design and biological evaluation of novel hybrids of 1, 5-diarylpyrazole and Chrysin for selective COX-2 inhibition” (Bioorg Med Chem, 2018).
pIC50: −log10 of the molar value.

Experiments:
HEK-293T = assay: Cytotoxicity against human 293T cells after 48 hrs by MTT assay; assay type: cell-based
HeLa [1] = assay: Induction of apoptosis in human HeLa cells assessed as live cells at 1.25 uM after 24 hrs by Annexin-V-FITC/propidium iodide staining based flow cytometry (reference value: 94.6%); assay type: functional
Method in brief: (§1)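 HeLa seeded at 2 × 10⁵ cells/well. Dose series was 0, 1.25, 2.5, 5 and 10 μM for 24 h; time course was 5 μM for 12, 24, 36 or 48 h. Trypsinized and washed in ice-cold PBS, then stained in binding buffer with Annexin V-FITC and PI for 10 min in the dark. Flow cytometry scored early (Annexin⁺/PI⁻) and late (Annexin⁺/PI⁺) apoptotic cells.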

HeLa [2] = assay: Induction of apoptosis in human HeLa cells assessed as early apoptotic cells at 1.25 uM after 24 hrs by Annexin-V-FITC/propidium iodide staining based flow cytometry (reference value: 2.98%); assay type: functional; method in brief: as §1
HeLa [3] = assay: Induction of apoptosis in human HeLa cells assessed as live cells at 2.5 uM after 24 hrs by Annexin-V-FITC/propidium iodide staining based flow cytometry (reference value: 94.6%); assay type: functional; method in brief: as §1
HeLa [4] = assay: Induction of apoptosis in human HeLa cells assessed as late apoptotic cells at 2.5 uM after 24 hrs by Annexin-V-FITC/propidium iodide staining based flow cytometry (reference value: 1.72%); assay type: functional; method in brief: as §1
HeLa [5] = assay: Induction of apoptosis in human HeLa cells assessed as live cells at 5 uM after 24 hrs by Annexin-V-FITC/propidium iodide staining based flow cytometry (reference value: 94.6 to 95.1%); assay type: functional; method in brief: as §1
HeLa [6] = assay: Induction of apoptosis in human HeLa cells assessed as late apoptotic cells at 5 uM after 24 hrs by Annexin-V-FITC/propidium iodide staining based flow cytometry (reference value: 1.72 to 2.57%); assay type: functional; method in brief: as §1
HeLa [7] = assay: Induction of apoptosis in human HeLa cells assessed as necrotic cells at 5 uM after 24 hrs by Annexin-V-FITC/propidium iodide staining based flow cytometry (reference value: 0.242 to 1.12%); assay type: functional
Method in brief: (§2)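 HeLa cells in DMEM with 10% FBS, penicillin/streptomycin, 37 °C, 5% CO₂; seeded 2 × 10⁵ cells/well in six-well plates, treated at 0, 1.25, 2.5, 5 and 10 μM for 24 h, or at 5 μM for 12, 24, 36 or 48 h. Cells trypsinized, washed in ice-cold PBS, stained in binding buffer with Annexin V-FITC and PI for 10 min in the dark, then analyzed by flow cytometry.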

HeLa [8] = assay: Induction of apoptosis in human HeLa cells assessed as necrotic cells at 10 uM after 24 hrs by Annexin-V-FITC/propidium iodide staining based flow cytometry (reference value: 0.242%); assay type: functional; method in brief: as §1
HeLa [9] = assay: Induction of apoptosis in human HeLa cells assessed as early apoptotic cells at 5 uM after 12 hrs by Annexin-V-FITC/propidium iodide staining based flow cytometry (reference value: 1.24%); assay type: functional; method in brief: as §1
HeLa [10] = assay: Induction of apoptosis in human HeLa cells assessed as late apoptotic cells at 5 uM after 12 hrs by Annexin-V-FITC/propidium iodide staining based flow cytometry (reference value: 2.57%); assay type: functional; method in brief: as §1
HeLa [11] = assay: Induction of apoptosis in human HeLa cells assessed as necrotic cells at 5 uM after 12 hrs by Annexin-V-FITC/propidium iodide staining based flow cytometry (reference value: 1.12%); assay type: functional; method in brief: as §1
HeLa [12] = assay: Induction of apoptosis in human HeLa cells assessed as live cells at 5 uM after 36 hrs by Annexin-V-FITC/propidium iodide staining based flow cytometry (reference value: 95.1%); assay type: functional; method in brief: as §1
HeLa [13] = assay: Induction of apoptosis in human HeLa cells assessed as early apoptotic cells at 5 uM after 36 hrs by Annexin-V-FITC/propidium iodide staining based flow cytometry (reference value: 1.24%); assay type: functional; method in brief: as §1
HeLa [14] = assay: Induction of apoptosis in human HeLa cells assessed as late apoptotic cells at 5 uM after 36 hrs by Annexin-V-FITC/propidium iodide staining based flow cytometry (reference value: 2.57%); assay type: functional; method in brief: as §1
HeLa [15] = assay: Induction of apoptosis in human HeLa cells assessed as necrotic cells at 5 uM after 36 hrs by Annexin-V-FITC/propidium iodide staining based flow cytometry (reference value: 1.12%); assay type: functional; method in brief: as §2
HeLa [16] = assay: Disruption of mitochondrial membrane potential in human HeLa cells assessed as collapse of the mitochondrial membrane potential at 2.5 uM after 12 hrs by JC1 staining based flow cytometry (reference value: 0.768%); assay type: functional
HeLa [17] = assay: Disruption of mitochondrial membrane potential in human HeLa cells assessed as intact mitochondrial membrane at 5 uM after 12 hrs by JC1 staining based flow cytometry (reference value: 99.2%); assay type: functional
HeLa [18] = assay: Disruption of mitochondrial membrane potential in human HeLa cells assessed as collapse of the mitochondrial membrane potential at 10 uM after 12 hrs by JC1 staining based flow cytometry (reference value: 0.768%); assay type: functional
HeLa [19] = assay: Disruption of mitochondrial membrane potential in human HeLa cells assessed as intact mitochondrial membrane at 10 uM after 12 hrs by JC1 staining based flow cytometry (reference value: 99.2%); assay type: functional
HeLa [20] = assay: Cell cycle arrest in human HeLa cells assessed as accumulation at S phase at 1.25 uM after 24 hrs by propidium iodide staining based flow cytometry (reference value: 18.16%); assay type: functional
HeLa [21] = assay: Cell cycle arrest in human HeLa cells assessed as accumulation at G2/M phase at 1.25 uM after 24 hrs by propidium iodide staining based flow cytometry (reference value: 21.45%); assay type: functional
HeLa [22] = assay: Cell cycle arrest in human HeLa cells assessed as accumulation at S phase at 2.5 uM after 24 hrs by propidium iodide staining based flow cytometry (reference value: 18.16%); assay type: functional
HeLa [23] = assay: Cell cycle arrest in human HeLa cells assessed as accumulation at G2/M phase at 2.5 uM after 24 hrs by propidium iodide staining based flow cytometry (reference value: 21.45%); assay type: functional
HeLa [24] = assay: Cell cycle arrest in human HeLa cells assessed as accumulation at G1 phase at 5 uM after 24 hrs by propidium iodide staining based flow cytometry (reference value: 55.51%); assay type: functional
HeLa [25] = assay: Cell cycle arrest in human HeLa cells assessed as accumulation at S phase at 5 uM after 24 hrs by propidium iodide staining based flow cytometry (reference value: 18.16%); assay type: functional
HeLa [26] = assay: Cell cycle arrest in human HeLa cells assessed as accumulation at G2/M phase at 5 uM after 24 hrs by propidium iodide staining based flow cytometry (reference value: 21.45%); assay type: functional
HeLa [27] = assay: Cell cycle arrest in human HeLa cells assessed as accumulation at G1 phase at 10 uM after 24 hrs by propidium iodide staining based flow cytometry (reference value: 55.51%); assay type: functional
HeLa [28] = assay: Cell cycle arrest in human HeLa cells assessed as accumulation at G2/M phase at 10 uM after 24 hrs by propidium iodide staining based flow cytometry (reference value: 21.45%); assay type: functional
HeLa [29] = assay: Cell cycle arrest in human HeLa cells assessed as accumulation at G1 phase after 24 hrs by propidium iodide staining based flow cytometry; assay type: functional

With COc1ccc(-c2cc(COC(=O)COc3cc(O)c4c(=O)cc(-c5ccccc5)oc4c3)nn2-c2ccc(C)cc2)cc1 the pIC50 (HEK-293T) was 3.71, the Activity (HeLa [1]) was 83.2% and the Activity (HeLa [2]) was 12.6%. The Activity (HeLa [3]) was 74.5%, the Activity (HeLa [4]) was 8.28% and the Activity (HeLa [5]) was 43.7 - 57.3%. The Activity (HeLa [6]) was 0.9 - 7.15%, the Activity (HeLa [7]) was 0.073 - 0.427% and the Activity (HeLa [8]) was 0.325%. The Activity (HeLa [9]) was 22.7%, the Activity (HeLa [10]) was 7.07% and the Activity (HeLa [11]) was 1.71%. It also gave an Activity (HeLa [12]) of 48.7%, an Activity (HeLa [13]) of 40.4% and an Activity (HeLa [14]) of 7.82%. The Activity (HeLa [15]) was 2.08%, the Activity (HeLa [16]) was 5.61% and the Activity (HeLa [17]) was 90.5%. The Activity (HeLa [18]) was 13.3%, the Activity (HeLa [19]) was 86.5% and the Activity (HeLa [20]) was 17.96%. It also gave an Activity (HeLa [21]) of 13.65%, an Activity (HeLa [22]) of 18.61% and an Activity (HeLa [23]) of 9.58%. For the same compound, the Activity (HeLa [24]) was 72.83%, the Activity (HeLa [25]) was 15.67% and the Activity (HeLa [26]) was 8.16%. The Activity (HeLa [27]) was 76.02%, the Activity (HeLa [28]) was 5.24% and the Activity (HeLa [29]) was “Dose-dependent effect”.
